ChEMBL document CHEMBL4229446, “Development of Novel Monoamine Oxidase-B (MAO-B) Inhibitors with Reduced Blood-Brain Barrier Permeability for the Potential Management of Noncentral Nervous System (CNS) Diseases” (J Med Chem, 2018)
pIC50: −log10 of the molar value.

Assays:
[1] = target: T1, Amine oxidase [flavin-containing] A (Homo sapiens, UniProt P21397); assay: Inhibition of human recombinant MAO-A expressed in baculovirus infected BTI-TN-5B1-4 insect cells using tyramine as substrate preincubated for 1 hr followed by substrate addition and measured after 30 mins by resazurin dye-based fluorescence assay
T1 sequence (P21397 whole entry): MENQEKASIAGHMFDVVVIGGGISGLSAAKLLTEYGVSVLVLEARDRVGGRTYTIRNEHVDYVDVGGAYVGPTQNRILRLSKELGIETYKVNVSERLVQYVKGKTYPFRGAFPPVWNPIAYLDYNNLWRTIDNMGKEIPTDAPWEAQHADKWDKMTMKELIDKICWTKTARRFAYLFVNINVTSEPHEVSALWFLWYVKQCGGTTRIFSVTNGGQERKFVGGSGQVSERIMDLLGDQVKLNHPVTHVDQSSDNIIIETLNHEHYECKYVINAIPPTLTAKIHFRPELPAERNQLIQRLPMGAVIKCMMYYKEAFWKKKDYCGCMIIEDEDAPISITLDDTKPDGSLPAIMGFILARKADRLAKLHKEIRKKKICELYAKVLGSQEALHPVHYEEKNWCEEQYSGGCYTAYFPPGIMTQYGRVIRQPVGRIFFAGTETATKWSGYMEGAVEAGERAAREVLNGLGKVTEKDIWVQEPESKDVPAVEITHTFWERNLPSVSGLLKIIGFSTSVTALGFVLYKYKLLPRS

[2] = Ratio of AUClast in brain to plasma in C57BL/6 mouse at 24.5 mg/kg, po administered as single dose measured 24 hrs by UPLC-MS/MS analysis; type: ADME, organism-based
Method in brief: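 15 animals dosed, 3 sacrificed at each of 1, 2, 4, 6 and 24 h. Plasma and brain homogenate were extracted and quantified by UPLC-MS/MS. Parameters came from noncompartmental analysis. Values above or below the limit of quantification, or undetected, were omitted. Kp = AUClast brain/plasma.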

Mus musculus [3] = assay: Acute toxicity in C57BL/6 mouse assessed as abnormal clinical signs at […], sc administered as single dose measured after 24 hrs post-injection; type: organism-based; conditions: in vivo
Mus musculus [4] = assay: Acute toxicity in C57BL/6 mouse assessed as abnormal clinical signs at […], po administered as single dose measured after 24 hrs post-injection; type: organism-based; conditions: in vivo
[5] = Metabolic stability in human liver microsomes assessed as parent compound remaining at 1 uM after 60 mins by UPLC-MS/MS analysis; type: ADME, microsome; conditions: liver microsomes, read-out: Stability
Method in brief: (§1)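 Compound at 1 μM with 0.5 mg/mL mouse or human liver microsomes in 100 mM potassium phosphate pH 7.4, 3.3 mM MgCl2, 1 mM NADPH, at 37 °C. Started with NADPH; minus-NADPH control run. Stopped at 0, 5, 15, 30, 45 and 60 min with acetonitrile/formic acid plus internal standard. Parent remaining by UPLC-MS/MS, in triplicate.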

Mus musculus [6] = assay: Acute toxicity in C57BL/6 mouse assessed as abnormal clinical signs at […], iv administered as single dose measured after 24 hrs post-injection; type: organism-based; conditions: in vivo
[7] = Apparent half-life of the terminal disposition phase in C57BL/6 mouse plasma at 24.5 mg/kg, iv administered as single dose measured 24 hrs by UPLC-MS/MS analysis; type: ADME, organism-based; conditions: read-out: t1/2 lambda z (converted)
Method in brief: (§2)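 21 animals dosed at 0 min, 3 sacrificed at each of 0, 5, 15, 30 min, 1, 4 and 24 h. Plasma was extracted by protein precipitation with phospholipid removal. Brain was weighed, bead-homogenised in 50 mM ammonium formate and extracted in acidified organic solvent. Quantified by UPLC-MS/MS (MRM). Brain ng/g taken as ng/mL. Parameters came from noncompartmental analysis. Kp = AUClast brain/plasma.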

[8] = Metabolic stability in human plasma assessed as parent compound remaining at 5 uM after 4 hrs by UPLC-MS/MS analysis; type: ADME, cell-free; conditions: read-out: Stability
Method in brief: (§3)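 Compound at 5 μM was incubated in mouse or human plasma at 37 °C with shaking. Sampled at 0, 5, 15, 30, 60, 120 and 240 min and stopped with ice-cold acetonitrile/0.1% formic acid containing internal standard. Supernatants analysed by UPLC-MS/MS for parent remaining. Run in triplicate.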

P-gp (MDR1) = assay: Efflux ratio of apparent permeability in MDCK2-MDR1 cells at 10 uM after 1 hr in absence of P-gp inhibitor verapamil by UPLC-MS/MS analysis; type: ADME, cell-based, Canis lupus familiaris; conditions: dog, MDCK-MDR1
Method in brief: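 MDCK-WT (MEM-α/10% FBS) or MDCK-MDR1 II (DMEM/10% FBS) cells were grown 3 days on 12-well transwells. Integrity was checked by TEER and 100 μM Lucifer yellow. Cells were washed in HBSS/10 mM HEPES. Compound at 10 μM was added apically or basally, in triplicate, ±100 μM verapamil. Receiver sampled at 1 h by UPLC-MS/MS. Efflux ratio = Papp B→A / Papp A→B.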

[9] = Metabolic stability in cryopreserved mouse hepatocytes assessed as parent compound remaining at 1 uM after 60 mins by UPLC-MS/MS analysis; type: ADME, cell-based, Hepatocyte; conditions: read-out: Stability
[10] = Metabolic stability in mouse plasma assessed as parent compound remaining at 5 uM after 4 hrs by UPLC-MS/MS analysis; type: ADME, cell-free; conditions: read-out: Stability; method in brief: as §3
[11] = Tmax in C57BL/6 mouse brain at 24.5 mg/kg, po administered as single dose measured 24 hrs by UPLC-MS/MS analysis; type: ADME, organism-based
Method in brief: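 Brain portion homogenised in 50 mM ammonium formate with beads, acidified organic extraction, UPLC-MS/MS. ng/g read as ng/mL. Noncompartmental analysis; values above or below quantification limit, or undetected, excluded.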

[12] = AUClast in C57BL/6 mouse brain at 24.5 mg/kg, iv administered as single dose measured 24 hrs by UPLC-MS/MS analysis; type: ADME, organism-based; parameters: dose 24.5 mg/kg, route intravenous, time 0 - last; method in brief: as §2
[13] = Metabolic stability in mouse liver microsomes assessed as parent compound remaining at 1 uM after 60 mins in presence of NADPH by UPLC-MS/MS analysis; type: ADME, microsome; conditions: read-out: Stability; method in brief: as §1
[14] = Efflux ratio of apparent permeability in MDCK-WT cells at 10 uM after 1 hr in absence of P-gp inhibitor verapamil by UPLC-MS/MS analysis; conditions: dog
[15] = Tmax in C57BL/6 mouse plasma at 23.4 mg/kg, po administered as single dose measured 24 hrs by UPLC-MS/MS analysis; type: ADME, organism-based
Method in brief: (§4)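 15 animals dosed, 3 killed at each of 1, 2, 4, 6 and 24 h. Plasma and brain homogenate (ammonium formate, acidified organic extraction) assayed by UPLC-MS/MS, brain ng/g taken as ng/mL. Noncompartmental parameters exclude values above/below quantification limit or undetected. Kp = AUClast brain/plasma.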

[16] = Cmax in C57BL/6 mouse brain at 23.4 mg/kg, sc administered as single dose measured 24 hrs by UPLC-MS/MS analysis; type: ADME, organism-based; parameters: dose 23.4 mg/kg, route subcutaneous; method in brief: as §4

With `C[C@H](Cc1ccc(OCc2ccc(Br)c(Cl)c2)cc1)N(C)CC(=O)O` the pIC50 [1] was under 4.30, the Kp at 24 h [2] was 0.12 and the Activity (Mus musculus [3]) was “Non-Toxic”. The Activity (Mus musculus [4]) was “Non-Toxic”, the remaining at 1 h, 1 µM [5] was at least 90% and the Activity (Mus musculus [6]) was “Non-Toxic”. For the same compound, the half-life [7] was 3.93 h, the remaining at 4 h, 5 µM [8] was at least 75% and the efflux ratio at 1 h, 10 µM (P-gp (MDR1)) was 2.12. It also gave a remaining at 1 h, 1 µM [9] of at least 90%, a remaining at 4 h, 5 µM [10] of at least 75% and a Tmax [11] of 6 h. It also gave an AUC(0-t) at 24 h [12] of 10700 ng·h/mL, a remaining at 1 h, 1 µM [13] of 93.4% and an efflux ratio at 1 h, 10 µM [14] of 1.33.
In the case of `CN(CC(=O)O)[C@H](CC#N)Cc1ccc(OCc2ccc(Cl)c(Cl)c2)cc1`, the pIC50 [1] was 3.90, the Tmax [15] was 1 h and the Activity (Mus musculus [3]) was “Non-Toxic”. The Activity (Mus musculus [4]) was “Non-Toxic”, the remaining at 1 h, 1 µM [5] was at least 90% and the Activity (Mus musculus [6]) was “Non-Toxic”. For the same compound, the remaining at 4 h, 5 µM [8] was at least 75%, the efflux ratio at 1 h, 10 µM (P-gp (MDR1)) was 1.14 and the remaining at 1 h, 1 µM [9] was 64%. It also gave a Cmax [16] of 91.3 ng/mL, a remaining at 4 h, 5 µM [10] of at least 75% and a remaining at 1 h, 1 µM [13] of 39%. The efflux ratio at 1 h, 10 µM [14] was 1.07.
